Measurements of several laboratories.
Compare with care: the assays were run in different laboratories.
CDK7: Cyclin-dependent kinase 7 (CDK7, Homo sapiens, UniProt P50613)
CDK7 with cyclin H: Cyclin-dependent kinase 7, with cyclin H (CDK7, Homo sapiens, UniProt P50613)

The remaining binding of `COc1ncccc1-c1cnn2ccc(N3CCN(C(=O)OC(C)C)CC3)nc12` is reported as 100% (CDK7; binding; competition with immobilised ligand; 1 µM).
With `CNC(=O)Oc1ccc2c(c1)[C@]1(C)CCN(C)[C@@H]1N2C` the inhibition was -4.5% (CDK7 with cyclin H; enzyme activity; inhibitor; ADP detection; 10 µM).
`Nc1ncc(-c2nc(N3CCOCC3)nc(N3CCOCC3)n2)c(C(F)F)n1` has a remaining binding of 56% (CDK7; binding; competition with immobilised ligand; 10 µM).
`C[C@]12CC[C@H](O)CC1=CC[C@@H]1[C@@H]2CC[C@]2(C)C(=O)CC[C@@H]12` gave an inhibition of -2% (CDK7 with cyclin H; enzyme activity; inhibitor; ADP detection; 10 µM).
`Cn1cc(-c2cc(F)cc(N3CCn4c(cc5c4CCCC5)C3=O)c2CO)cc(Nc2ccc(N3CCN(C4COC4)CC3)cn2)c1=O` gave an inhibition of 4% (CDK7 with cyclin H; enzyme activity; inhibitor; 0.1 µM).
The remaining binding of `CCN1CCN(Cc2ccc(C(=O)Nc3ccc(C)c(Oc4ccc5c(c4)CC(=O)N5)c3)cc2C(F)(F)F)CC1` is reported as 84% (CDK7; binding; competition with immobilised ligand; 1 µM).
For `COc1cc2occc2c2oc(=O)ccc12`, the inhibition was -29.9% (CDK7 with cyclin H; enzyme activity; inhibitor; ADP detection; 10 µM).
With `Cc1nn(C)cc1-c1nc2c(N3CCN(Cc4ccc(Cl)cc4)CC3)c(Cl)cnc2[nH]1` the remaining binding was 100% (CDK7; binding; competition with immobilised ligand; 1 µM).
With `Cn1cc(-c2cccc(N3CCc4c(sc5c4CC(C)(C)C5)C3=O)c2CO)cc(Nc2ccncn2)c1=O` the inhibition was -11% (CDK7 with cyclin H; enzyme activity; inhibitor; 1 µM).
With `Cn1cncc1[C@](O)(COc1ccc(C#N)cc1-c1ccc(OC(F)(F)F)cc1)c1ccc(C#N)cc1` the remaining binding was 95% (CDK7; cell-free assay; competition with immobilised ligand; 1 µM).
